Reference: paper PMC2919362 (Chemical biology & drug design, 2010)
Where no end group is shown, it is not given here. The star is where a group is joined. 5FAM = O=C1OC2(c3ccc(O)cc3Oc3cc(O)ccc32)c2ccc(C(=O)*)cc21; Farnesyl = CC(C)=CCC/C(C)=C/CC/C(C)=C/C*

How the values were obtained:
D1TNC1 astrocytes [1] = test: Flow cytometry of peptide uptake in D1TNC1 astrocytes; format: cell-based, rat; details: 1 μM, 2 h, 37°C, trypsinized 15 min, triplicate (Figure 6)
PC-12 cells [2] = test: Flow cytometry of peptide uptake in PC-12 cells; format: cell-based, rat; details: 1 μM, 2 h, 37°C, trypsinized 15 min, triplicate (Figure 6)
PC-12 cells [3] = test: CLSM of peptide uptake in PC-12 differentiated neurons; format: cell-based, rat; details: 1 μM, 2 h, live cells (Figure 4D)
Outline: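 Neuronal differentiation and imaging. PC-12 cells were seeded at 3.9 × 10^3 cells/cm2 on poly-lysine plates and grown for 24 h. They were serum-starved for 24 h in F12K + 1% HS, then differentiated with 100 ng/mL β-NGF in the same medium for 6–8 days, refreshed every 2 days. Labelled peptide was incubated in F12K + 1% HS at 37°C, 5.0% CO2, with Hoechst 34580 and WGA–Alexa Fluor 594 counterstains. Live cells were imaged by confocal microscopy (60X).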

NIH/3T3 fibroblast cells = test: CLSM of peptide uptake in live NIH/3T3 fibroblasts; format: cell-based, Swiss mouse; details: 1 μM, 2 h, live cells (Figure 4B)
Outline: (§1)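 Live-cell confocal imaging. Cells were seeded at 7.8 × 10^3 cells/cm2 and grown to about 50% confluency (about 24 h), then washed twice with PBS. Peptide (5-Fam labelled) was incubated in serum-free DMEM at 37°C, 5.0% CO2. Nuclei were stained with Hoechst 34580 (1 μg/mL final, last 20 min) and membranes with WGA–Alexa Fluor 594 (5 μg/mL final, last 10 min). Cells were then washed twice and imaged with a 60X objective; emission was read at 520/450/620 nm.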

D1TNC1 astrocytes [4] = test: CLSM of peptide uptake in live D1TNC1 astrocytes; format: cell-based, rat; details: 1 μM, 2 h, live cells (Figure 4C)
Outline: as §1

COS-1 cells = test: CLSM of peptide uptake in live COS-1 cells; format: cell-based, African green monkey; details: 1 μM, 2 h, live cells (Figure 4A)
Outline: as §1

Substance: 5-Fam-KKSRRC(S-decyl)VLS [5b]
- entry into astrocytes compared with HeLa cells (flow cytometry) (D1TNC1 astrocytes [1]): efficiency comparable to that observed with HeLa cells
- entry into PC12 cells compared with HeLa cells (flow cytometry) (PC-12 cells [2]): efficiency comparable to that observed with HeLa cells

Substance: 5FAM-KKSRRC(Farnesyl)VLS [4b]
- uptake in PC-12 cells (CLSM) (PC-12 cells [3]): significant uptake
- uptake in NIH/3T3 fibroblast cells (CLSM) (NIH/3T3 fibroblast cells): moderate uptake
- uptake in D1TNC1 astrocytes (CLSM) (D1TNC1 astrocytes [4]): significant uptake
- uptake in COS-1 cells (CLSM) (COS-1 cells): moderate uptake
